Compounds with a hit are over-represented: about 1.5% of the library has one in this group of screens.
CendR NRP1 mod: modulators of CendR peptide binding to NRP-1, primary screen, biochemical, fluorescence polarization, uHTS | Neuropilin-1 (Homo sapiens), O14786 | FAM-RPARPAR peptide binding to NRP-1 | inhibition, % at 25 µM | 0.85% of 360,000 active | AID 602438, 2012;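 active = inhibition or corrected inhibition above about 18%, plus a signal ratio from 0.5 to 1.5, limit read from the data, passing the limit was not always enough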
HCV core dimer: inhibitors of HCV core protein dimerization, primary screen, biochemical, TR-FRET, high-throughput; inhibition, % at 5 µM; 0.33% of 300,000 active; AID 1899, 2009; TR-FRET GST/Flag-core106 dimerization, 1536-well;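 active = inhibition above the mean of all tested compounds plus 3 SD, set per screening campaign, cut at about 45% in these data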
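Test system: GST/Flag-tagged HCV core106 proteins; Medium: KF-containing HEPES buffer, pH 7.45, DTT, CHAPS, BSA; Times: compound-protein-antibody incubation 4 h at 22.5 °C; Detection: TR-FRET 671 and 617 nm emission; Benchmarks: wells lacking GST-core106 and wells with excess unlabelled core106.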
FID counter: compounds displacing fluorescent DNA intercalator, primary screen, artefact control for HCV NS3 helicase inhibitor project, biochemical, FID fluorescence; DNA fluorescent intercalator displacement; inhibition, % at 7.9 µM; 0.17% of 290,000 active; AID 1845, 2009; in the data active = inhibition above about 37%;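 note: 0% = vehicle and 100% = reference compound; higher means more ethidium bromide displaced from hairpin DNA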
MEX-5 binding: MEX-5 zinc finger RNA-binding disruptors – biochemical, C. elegans, fluorescence polarization, MLPCN library, primary screen | MEX-5/FITC-TCR2 RNA binding; hits give low values | activity score (negative = inhibition of binding), % at 10 µM | 0.38% of 300,000 active | AID 1832, 2009;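 active = inhibition past about -25% in most replicates, and total fluorescence under double the plate's negative control median, limit read from the data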;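 note: 0% = DMSO and -100% = 5 µM competing unlabeled TCR2 RNA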
Target sequence (Q9XUB2 whole entry, looked up): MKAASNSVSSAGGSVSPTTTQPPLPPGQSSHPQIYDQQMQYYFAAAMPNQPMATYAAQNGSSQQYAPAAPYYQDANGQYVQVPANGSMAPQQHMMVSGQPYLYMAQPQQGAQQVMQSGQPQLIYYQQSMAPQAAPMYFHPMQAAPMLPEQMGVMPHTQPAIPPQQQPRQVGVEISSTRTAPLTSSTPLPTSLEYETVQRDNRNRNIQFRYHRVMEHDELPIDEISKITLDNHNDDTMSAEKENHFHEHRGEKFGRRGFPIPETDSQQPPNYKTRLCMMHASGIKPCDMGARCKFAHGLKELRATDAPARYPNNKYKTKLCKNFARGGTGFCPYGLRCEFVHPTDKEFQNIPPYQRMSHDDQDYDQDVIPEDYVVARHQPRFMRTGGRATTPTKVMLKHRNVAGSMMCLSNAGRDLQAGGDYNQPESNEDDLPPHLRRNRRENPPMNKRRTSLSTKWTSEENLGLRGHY
An asterisk follows results filed as active; nt = no result given.

SMILES | CendR NRP1 mod | HCV core dimer | FID counter | MEX-5 binding
OC(COc1ccc(F)cc1Cl)CN1CCC(Cc2ccccc2)CC1 (stereo unspecified) | 11.9 | 8.6 | 38.6* | -0.6
O=C(NCCc1ccc(F)cc1)C1CCC(=O)N(CC2CCCCC2)C1 (stereo unspecified) | -9.8 | nt | nt | nt
Cc1ccccc1NC(=O)Cn1c(C)nc2ccc(NC(=O)C3CC3)cc2c1=O | -2.1 | 4.4 | -2.7 | 0.4
Cc1onc(-c2c(Cl)cccc2Cl)c1C(=O)c1c[nH]c(C(=O)NCCCN2CCOCC2)c1 | 23.1* | 0.0 | 20.1 | 1.6
CSc1ncccc1C(=O)OCC(=O)NC1CCCC1 | 15.6 | nt | nt | nt
C=CCNC(=O)C1CC(=O)N(c2ccc(OCC(=O)NCc3ccccc3)cc2)C1 (stereo unspecified) | 26.5* | -1.3 | -11.5 | 0.5
CCN(c1ccc(OC)cc1)S(=O)(=O)c1nnc(NC(=O)COc2ccc(F)cc2)s1 | -6.0 | -0.1 | -32.8 | -2.1
CN1C(=O)CC2(C)C1=CCc1scnc12 (stereo unspecified) | 18.8* | nt | nt | nt
O=C(Cn1cccc1C(=O)c1ccccc1)NCCC1=CCCCC1 | 22.8* | -1.6 | -33.7 | -1.0
COCC1CCN(Cc2nc(Cc3ccccc3Cl)no2)CC1 | 20.7* | 1.3 | -16.7 | 3.9
Cc1ccc(NC(=O)C(C)N2C(=O)C3CC=C(Cl)CC3C2=O)cc1 (stereo unspecified) | 13.0 | 6.4 | -12.6 | -1.0
C[C@@H]1CN([C@@H](C)CO)S(=O)(=O)c2ccc(Br)cc2O[C@@H]1CN(C)S(=O)(=O)c1cn(C)cn1 | 13.2 | nt | nt | nt
CCn1cc(C(=O)N2CCN(C(=O)c3ccco3)CC2)c2cc(OC)c(OC)cc2c1=O | 23.6* | -0.1 | -8.7 | -3.0
Nc1cc(C(=O)O)c(N)c2c1C(=O)c1ccccc1C2=O | 57.2* | -127.0 | -2.6 | -100.9*
CCOc1cc(/C=N/NC(N)=O)ccc1OCC(=O)Nc1ccc(C)c(C)c1 | -0.7 | 0.2 | -5.4 | 3.8
O=C(c1cccc(-n2cccc2)c1)N1CCN(S(=O)(=O)c2ccccc2)CC1 | -9.8 | 65.2* | nt | 0.3
CCC(=O)N1CCCc2cc(S(=O)(=O)CCC(=O)Nc3ccccc3C)ccc21 | 27.9* | -13.3 | -21.1 | -1.0
CS(=O)(=O)Nc1ccc(-c2ccc3nccn3c2)cc1 | -1.8 | nt | nt | nt
CCOC(=O)C1=C(O)C(=O)N(c2ccccc2)C1c1cccc([N+](=O)[O-])c1 (stereo unspecified) | 25.9* | 5.2 | -26.9 | 2.2
CC(O)(c1cccc(F)c1)c1nc(-c2csc3ccccc23)cs1 (stereo unspecified) | -17.6 | nt | nt | nt
CCC1(C)CC(c2nc(-c3ccc(OC)cc3)cs2)CCS1 (stereo unspecified) | 32.3* | 0.2 | -1.4 | 0.9
Cc1ccc(C(=O)NCC(=O)OCC(=O)N(CC(C)C)c2c(N)n(Cc3ccccc3)c(=O)[nH]c2=O)s1 | -8.1 | nt | nt | nt
O=C(O)C1Nc2c(O)cccc2C2C=CCC12 (stereo unspecified) | 10.6 | 50.5* | 0.3 | nt
O=C1C(=O)c2ccc(-c3ccccc3)cc2-c2ccccc21 | 3.7 | 11.9 | 4.3 | -0.3
COCCNC(=O)C1CCCN(C(=O)Cc2ccc(F)cc2)CC1 (stereo unspecified) | -4.0 | nt | nt | nt
SMILES | CendR NRP1 mod | HCV core dimer | FID counter | MEX-5 binding
Cc1cc(N2CCN(C)CC2)nc2ccc(NC(=S)N3CCN(c4ccc(Cl)cc4)CC3)cc12 | -6.8 | 0.4 | 45.8* | 1.1
CCCc1sc(N)nc1-c1ccc(C)cc1 | 17.2* | -3.1 | -3.1 | 1.0
Cc1cccc(C)c1NC(=O)CSc1nnc(-c2ccco2)c(-c2ccco2)n1 | -8.2 | 72.2* | -14.1 | -3.5
CC(=O)COC(=O)c1cc(-c2ccc(C)cc2)nc2ccccc12 | -5.3 | 7.5 | -4.8 | 1.4
CCOC(=O)[C@@H]1[C@H]2COc3ccccc3[C@H]2N2C(=O)N(c3ccc(C)cc3)C(=O)[C@]12C | 2.7 | 1.6 | -34.1 | -2.3
COc1ccc(C(=O)COC(=O)C(CCSC)NS(=O)(=O)c2ccc(Cl)cc2)cc1 (stereo unspecified) | 26.0* | 4.1 | -24.7 | -1.5
C[C@H](O)CNC(=O)c1[nH]cnc1C(=O)Nc1cccc(Cl)c1 | 0.3 | nt | nt | nt
C[C@@H]1CCCCO[C@H](CN(C)Cc2ccc(C(=O)O)cc2)[C@@H](C)CN([C@H](C)CO)C(=O)c2cc(NC(=O)CCC(F)(F)F)ccc2O1 | -3.8 | nt | nt | nt
Cc1ccc(NC(=O)CN(C)C(=O)COc2ccc(Br)cc2)cc1 | 9.3 | nt | nt | nt
Cc1ccc(F)c(S(=O)(=O)NC(=O)C2(C)CCN2C(=O)c2ccc(C(F)(F)F)nc2C)c1 (stereo unspecified) | -0.7 | nt | nt | nt
CC1(C)CC(N2CCC(=O)N(C3CC(C)(C)NC(C)(C)C3)C2)CC(C)(C)N1 | 15.6 | 1.6 | 37.3* | -1.1
CCCNC(=S)Nc1ccc(Nc2ccccc2)cc1 | 10.5 | -13.7 | -6.2 | -0.5
Nc1cccc(-c2c[nH]c3ncc(-c4cccnc4)cc23)c1 | -6.6 | nt | nt | nt
COC(=O)[C@]12CCCCC=C1N(Cc1ccco1)C(=O)[C@H](CC(=O)NCc1ccc(OC)c(OC)c1)C2 | 9.9 | nt | nt | nt
CCCCNC(=O)c1nc(C2CCNCC2)oc1-c1cccc(C(F)(F)F)c1 | 2.0 | nt | nt | nt
Cc1ccc(F)c([C@H]2[C@@H]3C=CCC[C@@]3(C)C(=O)N2Cc2ccccc2)c1 | 27.6* | 12.0 | nt | 2.3
O=[N+]([O-])c1c(Nc2ccccc2O)ccc2nonc12 | 25.3* | -7.0 | 2.9 | -1.6
CC1CC(=O)Nc2cc([N+](=O)[O-])ccc2N1 (stereo unspecified) | 32.5* | -5.1 | -3.5 | 0.3
CC1CCc2c(sc(NC(=O)c3ccc(Cn4cc([N+](=O)[O-])cn4)o3)c2C#N)C1 (stereo unspecified) | -2.8 | 84.7* | 0.8 | 0.2
CC(=O)c1ccc2c(c1)N(Cc1ccc3ccccc3c1)C(=O)C(C)S2 (stereo unspecified) | 4.4 | nt | nt | nt
Cc1cc(Cl)ccc1-c1cc2nc(NCCCN(C)C)n(C)c(=O)c2s1 | -19.2 | nt | nt | nt
CCCCCCCCN1C(=O)[C@H](CC(=O)NCCCN2CCCC2=O)C[C@@]2(C(=O)OCC)CCCC=C12 | -2.7 | nt | nt | nt
C#CC(C)(O)C1CC(CC(=O)O)C1(C)C (stereo unspecified) | 2.6 | nt | nt | nt
c1csc(-c2ccc3nncn3c2)c1 | -37.0 | nt | nt | nt
COCC(=O)Nc1ccc2c(c1)[C@@H]1C[C@H](CC(=O)NCc3cccc(F)c3)O[C@@H](CO)[C@@H]1O2 | 1.6 | nt | nt | nt
C[n+]1cccc2cccc([O-])c21 | 27.9* | nt | -1.1 | nt
CC(C)(C)NC(=O)C(c1ccc(O)cc1)N(C(=O)CCC(=O)Nc1nccs1)c1ccccc1F (stereo unspecified) | 29.0* | -3.7 | -30.8 | -2.0
CN(CC(=O)Nc1cc(S(=O)(=O)N2CCCC2)ccc1Cl)Cc1nc2ccccc2c(=O)[nH]1 | 5.9 | nt | nt | nt
CN(C)C1=NC(=O)/C(=C/c2ccc(-c3ccc(S(N)(=O)=O)cc3)o2)S1 | nt | -20.2 | -3.3 | -28.6*
CC(C)NC(=O)C1(C)CN(S(C)(=O)=O)CC(=O)N1CCc1ccccc1 (stereo unspecified) | 2.3 | nt | nt | nt

Screening results (PubChem)
